The structures appear in SMILES notation. Some results are limits rather than exact numbers.

A word on the Vd: it is the apparent volume that relates the amount in the body to the concentration in plasma or blood. Higher therefore signals wide distribution into tissue.

In one series the target is rat mGlu1 (Rattus norvegicus, UniProt P23385). The series can be described thus: rat mGlu1 calcium mobilization assay. The format is cell-based. The settings on record: for mGlu1 pIC50 (± SEM): Calcium mobilization assay, rat mGlu1, NAM; for mGlu1 NAM activity (in words): top concentration tested 30 μM.
Sequence of rat mGlu1 (P23385 19-1199): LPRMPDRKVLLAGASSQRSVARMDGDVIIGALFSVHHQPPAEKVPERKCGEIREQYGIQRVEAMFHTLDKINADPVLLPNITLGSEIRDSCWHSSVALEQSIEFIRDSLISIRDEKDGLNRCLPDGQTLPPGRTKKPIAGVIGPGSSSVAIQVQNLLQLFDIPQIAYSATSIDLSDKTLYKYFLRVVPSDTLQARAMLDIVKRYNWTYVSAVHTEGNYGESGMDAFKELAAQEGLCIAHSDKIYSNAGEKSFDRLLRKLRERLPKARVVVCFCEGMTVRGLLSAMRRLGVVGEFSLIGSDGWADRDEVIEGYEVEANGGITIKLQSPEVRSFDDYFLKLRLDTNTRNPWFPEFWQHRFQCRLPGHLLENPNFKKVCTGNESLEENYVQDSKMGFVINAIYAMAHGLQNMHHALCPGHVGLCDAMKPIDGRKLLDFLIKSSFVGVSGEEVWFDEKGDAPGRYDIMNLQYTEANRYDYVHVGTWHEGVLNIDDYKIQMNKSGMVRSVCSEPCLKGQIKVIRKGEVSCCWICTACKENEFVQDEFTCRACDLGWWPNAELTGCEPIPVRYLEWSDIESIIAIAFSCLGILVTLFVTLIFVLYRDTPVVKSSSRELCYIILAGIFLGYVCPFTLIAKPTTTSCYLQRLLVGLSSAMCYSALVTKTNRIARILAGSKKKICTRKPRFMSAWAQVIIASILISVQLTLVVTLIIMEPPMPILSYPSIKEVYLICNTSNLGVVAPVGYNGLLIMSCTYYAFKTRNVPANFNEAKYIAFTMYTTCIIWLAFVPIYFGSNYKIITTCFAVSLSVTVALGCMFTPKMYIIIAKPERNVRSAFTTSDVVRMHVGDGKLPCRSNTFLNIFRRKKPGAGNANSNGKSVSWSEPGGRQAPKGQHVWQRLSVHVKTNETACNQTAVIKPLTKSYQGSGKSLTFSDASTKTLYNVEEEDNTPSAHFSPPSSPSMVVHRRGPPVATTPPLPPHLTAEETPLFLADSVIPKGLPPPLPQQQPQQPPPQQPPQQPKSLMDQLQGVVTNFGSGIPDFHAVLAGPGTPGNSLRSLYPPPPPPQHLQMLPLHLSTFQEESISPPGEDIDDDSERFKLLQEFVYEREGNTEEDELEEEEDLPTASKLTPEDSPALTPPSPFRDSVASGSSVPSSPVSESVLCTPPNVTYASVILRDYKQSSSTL
Another series addresses rat mGlu5 (Rattus norvegicus, UniProt P31424). The series can be described thus: rat mGlu5 calcium mobilization assay. It is filed as cell-based. (In general: Calcium assays in cells follow changes in intracellular calcium, usually with a dye or a luminescent sensor.)
Series [1] deals with remaining six members of the mGlu family. The series can be described thus: mGlu selectivity fold-shift experiments on orthosteric agonist CRC. It is filed as cell-based.
For series [2], the system named is 68 clinically relevant targets. The series can be described thus: radioligand binding assay panel of 68 clinically relevant targets. The settings on record: 10 μM; significant = greater than or equal to 50% inhibition of binding. The method, boiled down:
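Test compound was screened at a single 10 μM concentration for displacement of radioligand binding at each panel target. Inhibition of binding of at least 50% was counted as a significant response.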

In another series the test system is 369 kinases. The series can be described thus: kinase panel of 369 kinases. It is filed as biochemical. The settings on record: 10 μM.
A further series is described as follows: Rat IV PK. The format is in vivo, male Sprague-Dawley rats. As to conditions: male, Sprague-Dawley, plasma, 0.2 mg/kg. The method, boiled down:
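Male Sprague-Dawley rats were dosed IV with 2 animals per time point. The plasma concentration–time profile gave half-life, plasma clearance and steady-state volume of distribution.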

The nature of series [3]: Rat IP PK time course study. It is filed as in vivo, male Sprague-Dawley rats. The settings on record: rats; IP 10 mg/kg. The method, boiled down:
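Male Sprague-Dawley rats received a single 10 mg/kg IP dose, with 2 animals per time point. Plasma was followed over time for Tmax, Cmax and AUC. Brain and plasma were taken at 15 min to give Kp and Kp,uu. Unbound brain concentration was estimated from these exposures combined with fraction unbound from equilibrium dialysis.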

Series [4] in a line: Mouse IP PK time course study. It is filed as in vivo, male CD-1 mice. As to conditions: mice; IP 30 mg/kg. Summed up:
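Tissue distribution was run in parallel under the same conditions, with brain and plasma taken at 30 min to give Kp and Kp,uu. Unbound brain concentration was estimated from these exposures combined with fraction unbound from equilibrium dialysis.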

Sequence of rat mGlu5 (P31424 21-1203): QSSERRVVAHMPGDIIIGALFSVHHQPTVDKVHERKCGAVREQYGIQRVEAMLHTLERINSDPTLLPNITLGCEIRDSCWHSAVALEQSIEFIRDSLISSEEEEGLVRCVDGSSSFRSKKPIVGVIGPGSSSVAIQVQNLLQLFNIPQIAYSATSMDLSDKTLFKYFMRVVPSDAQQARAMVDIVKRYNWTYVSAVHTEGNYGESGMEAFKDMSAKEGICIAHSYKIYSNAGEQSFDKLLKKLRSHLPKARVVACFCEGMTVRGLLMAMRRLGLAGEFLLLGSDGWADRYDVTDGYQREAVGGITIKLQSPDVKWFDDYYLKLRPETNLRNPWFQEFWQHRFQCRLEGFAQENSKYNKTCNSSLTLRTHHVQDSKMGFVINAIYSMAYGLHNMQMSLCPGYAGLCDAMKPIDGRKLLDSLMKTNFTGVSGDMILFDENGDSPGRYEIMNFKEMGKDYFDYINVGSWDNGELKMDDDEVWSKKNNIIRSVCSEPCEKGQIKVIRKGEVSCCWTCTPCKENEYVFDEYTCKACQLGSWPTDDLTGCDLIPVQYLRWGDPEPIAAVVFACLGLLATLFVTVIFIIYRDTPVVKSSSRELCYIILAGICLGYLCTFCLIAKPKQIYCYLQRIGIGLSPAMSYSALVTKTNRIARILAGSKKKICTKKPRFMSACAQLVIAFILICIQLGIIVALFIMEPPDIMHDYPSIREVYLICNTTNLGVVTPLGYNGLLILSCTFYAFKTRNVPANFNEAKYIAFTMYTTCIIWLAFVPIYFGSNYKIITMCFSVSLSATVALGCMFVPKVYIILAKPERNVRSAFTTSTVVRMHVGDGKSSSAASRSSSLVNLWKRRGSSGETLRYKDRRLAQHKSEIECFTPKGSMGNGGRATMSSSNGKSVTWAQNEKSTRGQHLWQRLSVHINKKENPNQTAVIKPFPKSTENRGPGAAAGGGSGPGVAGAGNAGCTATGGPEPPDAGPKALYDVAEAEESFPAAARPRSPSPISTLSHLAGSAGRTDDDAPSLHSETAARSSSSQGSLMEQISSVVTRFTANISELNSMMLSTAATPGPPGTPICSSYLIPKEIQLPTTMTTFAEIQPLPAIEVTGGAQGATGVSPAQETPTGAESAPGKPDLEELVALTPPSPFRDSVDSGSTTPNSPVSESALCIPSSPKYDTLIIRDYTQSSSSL

Regarding `C[C@H](Nc1ncnc2c1nn1ccccc21)C1CC1` [Compound 12], at rat mGlu1, the “mGlu1 pIC50 (± SEM)” value is reported as less than 4.5.

For the compound `CC(C)(C)CCNc1ncnc2c1nn1ccccc21` [Compound 18], the “mGlu5 NAM potency relative to mGlu1 NAM activity” value on rat mGlu5 (rat mGlu5 vs rat mGlu1) is “approximately ten-fold less”.

For the compound `CCC(C)(C)Nc1ncnc2c1nn1ccccc21` [Compound 19], at rat mGlu1, the “mGlu1 NAM activity (in words)” value was “only a weak mGlu1 NAM, inhibiting the glutamate response only at the top concentration tested”.

Take `CC1(C)CCC(Nc2ncnc3c2nn2ccccc32)CC1` [Compound 29, N-(4,4-dimethylcyclohexyl)pyrido[1′,2′:1,5]pyrazolo[4,3-d]pyrimidin-4-amine]: on rat mGlu5 (Calcium mobilization assay, rat mGlu5, NAM), the “mGlu5 pIC50 (± SEM)” value worked out at 6.89 ± 0.29. The “effect on the orthosteric agonist concentration-response curve (fold-shift)” value in series [1] (10 μM, remaining six mGlus) was “no significant effects were observed”. In series [1] (versus remaining six mGlus), the “selectivity for the group I mGlu receptors” value was more than 75 fold. For the same compound, the “number of the 68 targets with no significant responses” value in series [2] is 62. Also, the “number of kinases of 369 inhibited more than 50%” value in the series on 369 kinases is on record as “eight”. Further, in the series “Rat IV PK”, the Vd stood at 3.1 L/kg. Moreover, the “estimated unbound brain concentration” value in series [3] and in series [4] was “approximately 100 nM” throughout.

For the compound `C[C@H]1CC[C@H](Nc2nc(N)nc3c2nn2ccccc32)CC1` [Compound 41], the “mGlu1 NAM activity (in words)” value at rat mGlu1 is listed as “weak mGlu1 NAM activity”.

As to `CNc1nc(N[C@H]2CC[C@H](C)CC2)c2nn3ccccc3c2n1` [Compound 42], the “mGlu1 pIC50 (± SEM)” value on rat mGlu1 is on record as less than 4.5.

For the compound `CN(C)c1nc(N[C@H]2CC[C@H](C)CC2)c2nn3ccccc3c2n1` [Compound 43], on rat mGlu1, the “mGlu1 pIC50 (± SEM)” value is less than 4.5.

As for `CC(C)Nc1nc(N[C@H]2CC[C@H](C)CC2)c2nn3ccccc3c2n1` [Compound 44], the “mGlu1 pIC50 (± SEM)” value on rat mGlu1 is on record as less than 4.5.

The record behind these values is article PMC4824313 (Bioorganic & medicinal chemistry letters, 2016).
